This is a sample that favours compounds with a hit; in the whole collection about 4.7% have one here.
aSyn UTR inh – MLPCN primary screen, SNCA 5' untranslated region; inhibition, % (tested at 7.5 µM); AID 1813; alpha-synuclein 5'UTR reporter, inhibitor activity; 300,000 compounds, 0.82% hits; in the data active = inhibition above about 60%;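 note: H4 neuroglioblastoma cells stably carrying SNCA 5'UTR luciferase fusion; 0% = DMSO wells and 100% = positive control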
697 NFkB inh – inhibitors of the PMA/ionomycin-induced NF-kB reporter in 697 B cells. 330,000 compounds, 0.33% hits. 697 B-cell NF-kB luciferase reporter, 16 h. inhibition, % at 4 µM; in the data active = inhibition above about 35%
VIM-2 inh – inhibitors of Pseudomonas aeruginosa VIM-2 metallo-beta-lactamase. inhibition, % at 5.6 µM. purified VIM-2, nitrocefin hydrolysis, epi-absorbance fluorescence. 290,000 compounds, 0.89% hits;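 active = inhibition above the mean of all tested compounds plus 3 SD, cutoff set per screening run, cut at about 7.5% in these data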;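 note: red hydrolysis product quenches plate fluorescence so inhibitors raise well fluorescence; 0% = enzyme with DMSO and 100% = DMSO without enzyme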
IMP-1 inhibitor – inhibitors of Pseudomonas aeruginosa IMP-1 metallo-beta-lactamase | purified IMP-1, nitrocefin hydrolysis, epi-absorbance fluorescence | inhibition, % at 5.6 µM | 290,000 compounds, 0.45% hits | AID 1556;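 active = inhibition above the mean plus 3 SD of all compounds in the same screening run, cut at about 4.5% in these data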;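 note: 0% = IMP-1 with DMSO and 100% = DMSO wells lacking enzyme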
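System: Purified IMP-1 | Read-out basis: Percent enzyme inhibition | Controls: IMP-1 with DMSO as 0%, enzyme-free DMSO as 100% | Replicates: One well per compound | Doses: 5.6 µM nominal single concentration | Detection: Epi-absorbance fluorescence, 480 nm excitation, 530 nm emission | Incubation: 25 °C, 15 min preincubation, 25 min reaction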
Jurkat NFkB inh – inhibitors of the PMA/ionomycin-induced NF-kB reporter in Jurkat cells; PMA/ionomycin-induced NF-kB luciferase reporter, luminescence; inhibition, % at 4 µM; 330,000 compounds, 0.53% hits; in the data active = inhibition above about 50%
Mdm2 MdmX PPI – inhibitors of human Mdm2/MdmX interaction. O15151+Q00987. SaOS-2 split-luciferase Mdm2/MdmX complementation, luminescence. inhibition, % at 8 µM. 330,000 compounds, 3% hits;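 active = inhibition of at least 50% at 8 µM in the primary screen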
Target sequence (O15151 whole entry, looked up): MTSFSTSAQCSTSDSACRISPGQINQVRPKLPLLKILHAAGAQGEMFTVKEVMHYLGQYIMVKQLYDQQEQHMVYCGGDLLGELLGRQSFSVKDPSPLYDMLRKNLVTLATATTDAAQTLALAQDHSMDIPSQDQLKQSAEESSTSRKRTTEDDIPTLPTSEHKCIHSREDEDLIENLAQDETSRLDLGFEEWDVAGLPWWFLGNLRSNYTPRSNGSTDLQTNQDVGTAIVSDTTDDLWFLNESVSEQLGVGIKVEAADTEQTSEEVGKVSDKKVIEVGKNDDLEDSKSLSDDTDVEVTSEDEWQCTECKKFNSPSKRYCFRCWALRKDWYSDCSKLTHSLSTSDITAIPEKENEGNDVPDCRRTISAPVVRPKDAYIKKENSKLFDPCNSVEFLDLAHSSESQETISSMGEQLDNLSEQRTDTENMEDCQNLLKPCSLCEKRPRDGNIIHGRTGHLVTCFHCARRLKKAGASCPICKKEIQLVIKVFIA
Target sequence (Q00987 whole entry, looked up): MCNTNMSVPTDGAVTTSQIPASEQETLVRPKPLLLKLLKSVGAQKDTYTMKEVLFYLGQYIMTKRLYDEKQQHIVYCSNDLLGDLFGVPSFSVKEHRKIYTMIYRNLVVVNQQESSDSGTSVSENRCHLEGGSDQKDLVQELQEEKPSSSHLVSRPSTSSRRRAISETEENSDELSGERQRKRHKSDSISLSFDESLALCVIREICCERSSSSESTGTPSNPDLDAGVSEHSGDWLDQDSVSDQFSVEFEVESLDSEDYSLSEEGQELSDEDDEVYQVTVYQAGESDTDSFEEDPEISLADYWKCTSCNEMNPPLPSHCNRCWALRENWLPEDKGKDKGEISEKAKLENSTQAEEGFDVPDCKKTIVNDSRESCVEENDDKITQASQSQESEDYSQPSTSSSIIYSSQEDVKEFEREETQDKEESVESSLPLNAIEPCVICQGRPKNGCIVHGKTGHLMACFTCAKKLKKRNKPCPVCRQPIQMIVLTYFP
Mdm2-MdmX conf – confirmation of human Mdm2/MdmX interaction inhibitors | shares compounds with Mdm2 MdmX PPI | Mdm2-MdmX binding, luminescent assay | inhibition, % at 8 µM | 10,000 compounds, 55% hits | AID 489028; in the data active = inhibition above about 40%
Full FLuc ctr – counter-screen for Mdm2/MdmX inhibitors: full-length luciferase. SaOS-2 full-length luciferase counterscreen, luminescence. shares compounds with Mdm2 MdmX PPI. inhibition, % at 8 µM. 6,200 compounds, 77% hits;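 active = mean inhibition at 8 µM reaching about 37%, which flags the compound as non-specific, limit read from the data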;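 note: p53-null SaOS-2 cells with luciferase driven by a doxycycline-inducible promoter; compound on cells about two nights before reading with doxycycline added after day one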
Numbers without * were called inactive; i = inactive; nt = not tested or not shown.

SMILES | aSyn UTR inh | 697 NFkB inh | VIM-2 inh | IMP-1 inhibitor | Jurkat NFkB inh | Mdm2 MdmX PPI | Mdm2-MdmX conf | Full FLuc ctr
CCN(CC)S(=O)(=O)c1cc(NC(=O)CCCOc2ccc(C(C)=O)cc2)ccc1C | -2 | -34 | -2 | -5 | 12 | 17 | nt | nt
C=CCn1c(C)c(/C=C/c2cc[n+](C)cc2)c2ccccc21 | 22 | -3 | 9.3* | 4 | 26 | 64* | 41* | 69*
Cc1ccc2nc(C)cc(Nc3ccc([N+](=O)[O-])cc3)c2c1 | 10 | nt | 5 | -2 | nt | nt | nt | nt
COc1ccccc1NC(=O)c1nc(S(=O)(=O)Cc2ccccc2)ncc1Cl | 71* | -151 | -4 | -2 | 42 | 97* | 70* | 51*
O=C(COc1ccccc1)N[C@@H]1c2ccccc2CC[C@H]1OCc1ccccc1 | nt | -4 | nt | nt | nt | 9 | nt | nt
COc1ccc(OC)c(-c2csc(NC(=O)CSc3ccc([N+](=O)[O-])cc3)n2)c1 | -28 | 4 | -4 | -2 | 18 | 13 | nt | nt
Cc1cc(N2CCCC2)ccc1NC(=O)CN1C(=O)NC2(CCCCC2)C1=O | -2 | 5 | nt | nt | 13 | 17 | nt | nt
CCC(=O)NC(=S)Nc1cccc(Cl)c1N1CCCCC1 | 24 | -9 | 2 | 3 | 5 | 17 | nt | nt
CCN(CC)CCn1c2ccccc2c2cnc(N)c(C#N)c21 | i | 2 | -1 | -2 | -13 | 63* | 27 | nt
CC(C)OC(=O)c1c(NC(=O)C2CC=CCC2C(=O)O)sc2c1CCCCC2 (configuration not stated) | 8 | 4 | -1 | 2 | 12 | 23 | nt | nt
N#Cc1c(SCC(=O)Nc2ccc(Cl)cc2Cl)sc2c(O)cc(=O)[nH]c12 | -5 | 11 | -2 | 0 | 20 | 62* | -8 | nt
CCOc1ccccc1NC(=O)c1cc(-c2cc(OC)c(OC)c(OC)c2)nc2ccccc12 | 0 | 3 | -2 | -3 | 13 | 55* | 30 | nt
COC(=O)c1ccccc1-c1cn(C)c2ccccc2c1=O | 14 | -15 | -2 | -1 | -22 | -11 | nt | nt
CCOC(=O)c1cnc(SCC(=O)Nc2sc(C)c(C)c2C#N)nc1N | 31 | -27 | -2 | -2 | -19 | 72* | 7 | nt
COc1cc(CNc2ncnc3c2[nH]c2ccc(C)cc23)cc(OC)c1 | 4 | 29 | -2 | -3 | 14 | 31 | nt | nt
CCOC(=O)c1c(NC(=O)COC(=O)c2ccc(C)s2)sc2c1CC(C)(C)NC2(C)C | 6 | 4 | nt | nt | -13 | 30 | nt | nt
COC(=O)COc1ccc(/C=N/NC(=O)c2ccc(N(Cc3ccccc3)S(C)(=O)=O)cc2)cc1 | -2 | -25 | -1 | -4 | 2 | 61* | 22 | nt
COc1ccc(C[C@H]2CN3C(=NC[C@@H]3Cc3ccccc3)N2CCNC(=O)CCC2CCCCC2)cc1 | 15 | 6 | -2 | -2 | 36 | 88* | 28 | 54*
CSc1c(CC(=O)Nc2ccccc2Cl)n(Cc2ccccc2)c2ccccc12 | nt | 14 | -2 | -3 | -5 | 58* | 8 | nt
COc1cc(C(Nc2ccccn2)c2ccc3ccc(C)nc3c2O)cc(OC)c1O (configuration not stated) | -43 | -84 | 0 | -1 | 2 | 79* | 81* | 51*
COc1cc(C(CC(=O)N2CCCC2)c2c(OC)cc(OC)c3c(-c4ccccc4)cc(=O)oc23)cc(OC)c1OC (configuration not stated) | 15 | 9 | nt | nt | -15 | 25 | nt | nt
O=[N+]([O-])c1ccc(S(=O)(=O)c2cccc(C(F)(F)F)c2)nc1 | -9 | -31 | nt | nt | 14 | 95* | 100* | 0
Cc1ccc(S(=O)(=O)n2ccc3c(OCCOCCNCc4ccc(F)cc4)cccc32)cc1 | 32 | -26 | -1 | -2 | 14 | 54* | 23 | nt
COc1ccc(OC)c(C(=O)NC(CC(N)=O)c2ccc(NC(C)C)c([N+](=O)[O-])c2)c1 (configuration not stated) | 18 | -7 | 0 | -2 | -4 | 6 | nt | nt
Cc1cccc(NC(=S)/N=C(\N)Nc2nc(C)c3ccc(C)cc3n2)c1 | -15 | -24 | 0 | -4 | 30 | 59* | 37 | 54*
SMILES | aSyn UTR inh | 697 NFkB inh | VIM-2 inh | IMP-1 inhibitor | Jurkat NFkB inh | Mdm2 MdmX PPI | Mdm2-MdmX conf | Full FLuc ctr
Cc1cccc(N(C)S(=O)(=O)c2ccc(-c3cc(C)no3)s2)c1 | 88* | 7 | -2 | -3 | 43 | 65* | 51* | 89*
Cc1cc(C)c2c(c1)/C(=C/C(=O)c1ccc(Br)s1)C(=O)N2 | -55 | -8 | -4 | -4 | 1 | 96* | 41* | 87*
Cc1c(N2C(=O)/C(=C\c3ccccc3O)SC2=S)c(=O)n(-c2ccccc2)n1C | -6 | -9 | 1 | -7 | 16 | 3 | nt | nt
COc1cccc(-c2ccc3ncnc(NCc4cccs4)c3c2)c1 | nt | -14 | nt | nt | 6 | 64* | 51* | 39*
O=C(CCS(=O)(=O)c1ccccc1)Nc1nc2cc3c(cc2s1)OCCO3 | -47 | -37 | 0 | -1 | 2 | 57* | 28 | nt
COc1ccc(S(=O)(=O)N(C)C[C@H]2Oc3ccc(NC(=O)Nc4ccc(C(F)(F)F)cc4)cc3C(=O)N([C@H](C)CO)C[C@@H]2C)cc1 | nt | 15 | nt | nt | -11 | 74* | 8 | nt
CC1(c2ccccc2)NC(=O)N(CC(=O)N2CCN(S(=O)(=O)c3c(F)cccc3F)CC2)C1=O (configuration not stated) | nt | 13 | nt | nt | 7 | 9 | nt | nt
Cc1ccc(Sc2ccc(NC(=O)CCl)cc2)cc1C | 44 | 26 | -2 | -3 | -2 | 81* | 28 | nt
N=c1c(S(=O)(=O)c2ccc(Cl)cc2)cc2c(=O)n3ccccc3nc2n1CCc1ccccc1 | -54 | -44 | -1 | 0 | 23 | 63* | 37 | 25
CCn1c(SCc2ccccc2)nc2c1c(=O)[nH]c(=O)n2C | 25 | -27 | 1 | 0 | -6 | 24 | nt | nt
O=C(NCc1ccccc1)C(=O)Nc1nc(C23CC4CC(CC(C4)C2)C3)cs1 | 18 | -5 | -4 | -4 | 13 | 4 | nt | nt
COc1ccc(-c2c(-c3cc(OC)cc(OC)c3)n(C)c3ccc(-c4ccc5cc[nH]c5c4)cc23)cc1 | nt | 5 | nt | nt | -6 | 6 | nt | nt
CCOC(=O)CSc1nc2c(c(=O)n(C)c(=O)n2C)n1CCCc1ccccc1 | 4 | nt | -4 | -6 | nt | nt | nt | nt
C=C(C)C(=O)OC1(C(F)(F)F)Oc2cc(C)ccc2NC1=O (configuration not stated) | -54 | -46 | -3 | -3 | 16 | 100* | 61* | 16
O=C1C(=Cc2cccs2)C(=O)c2ccccc21 | 3 | 11 | -1 | -2 | 1 | 0 | nt | nt
O=C(Nc1ccccc1[N+](=O)[O-])C1=C(O)CCn2c1nc1ccccc12 | -15 | 16 | 0 | -3 | -14 | 71* | 18 | nt
N#Cc1c(N)nc(SCC(=O)NCCc2ccccc2)c(C#N)c1-c1cccs1 | -36 | 3 | -1 | -1 | -10 | 63* | 15 | nt

Screening data: PubChem, several laboratories
